Rpn11 block = Rpn11 (PSMD14) deubiquitinase inhibitors, primary screen, biochemical, fluorescence polarization, uHTS; inhibition, % at 20 µM; 0.59% of 360,000 active; human 26S proteasome, Ub4-pepOG fluorescence polarization; 20S core pre-blocked with epoxomicin; 26S proteasome non-ATPase regulatory subunit 14 (Homo sapiens), O00487;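 active = inhibition at 20 µM, scaled to each plate's controls, above about 33%, limit read from the data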
PLCb3 inh = human PLC-beta3 inhibitors, primary screen, biochemical, fluorescence; 1-phosphatidylinositol 4,5-bisphosphate phosphodiesterase beta-3 (Homo sapiens), Q01970; Purified PLC-beta3, fluorogenic substrate; inhibition, % at 12.2 µM; 0.18% of 370,000 active
Target sequence (Q01970 whole entry, looked up): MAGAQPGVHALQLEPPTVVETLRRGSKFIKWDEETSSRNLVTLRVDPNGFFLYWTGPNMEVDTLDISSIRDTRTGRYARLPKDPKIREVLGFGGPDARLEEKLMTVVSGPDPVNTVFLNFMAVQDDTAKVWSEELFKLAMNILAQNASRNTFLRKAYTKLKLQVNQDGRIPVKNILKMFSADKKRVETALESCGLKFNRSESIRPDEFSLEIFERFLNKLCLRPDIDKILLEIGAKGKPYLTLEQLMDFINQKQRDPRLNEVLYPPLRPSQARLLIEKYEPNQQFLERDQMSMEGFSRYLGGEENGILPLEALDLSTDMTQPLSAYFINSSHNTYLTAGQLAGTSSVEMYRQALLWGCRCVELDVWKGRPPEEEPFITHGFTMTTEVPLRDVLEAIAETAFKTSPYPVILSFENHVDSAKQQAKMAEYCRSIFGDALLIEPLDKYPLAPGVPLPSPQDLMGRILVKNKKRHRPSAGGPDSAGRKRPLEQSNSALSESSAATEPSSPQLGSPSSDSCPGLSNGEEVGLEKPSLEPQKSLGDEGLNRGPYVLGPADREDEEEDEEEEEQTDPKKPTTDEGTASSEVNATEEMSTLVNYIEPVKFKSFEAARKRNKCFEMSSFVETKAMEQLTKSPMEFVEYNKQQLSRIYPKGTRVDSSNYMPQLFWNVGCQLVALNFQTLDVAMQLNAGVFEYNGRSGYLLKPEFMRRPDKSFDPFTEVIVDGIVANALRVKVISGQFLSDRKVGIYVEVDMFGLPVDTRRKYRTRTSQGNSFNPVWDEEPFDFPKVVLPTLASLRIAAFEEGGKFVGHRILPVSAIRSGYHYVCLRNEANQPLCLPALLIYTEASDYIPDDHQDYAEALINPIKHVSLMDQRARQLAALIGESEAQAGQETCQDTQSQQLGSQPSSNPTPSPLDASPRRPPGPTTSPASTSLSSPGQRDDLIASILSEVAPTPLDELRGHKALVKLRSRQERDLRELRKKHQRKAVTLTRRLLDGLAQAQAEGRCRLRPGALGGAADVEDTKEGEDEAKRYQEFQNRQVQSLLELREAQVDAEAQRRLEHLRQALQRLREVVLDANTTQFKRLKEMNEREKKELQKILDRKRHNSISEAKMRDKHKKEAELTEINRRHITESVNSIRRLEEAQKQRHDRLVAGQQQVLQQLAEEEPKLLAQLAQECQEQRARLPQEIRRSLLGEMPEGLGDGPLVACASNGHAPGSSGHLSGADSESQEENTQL
PLCg1 inh = PLC-gamma1 enzyme inhibitors, primary screen, biochemical, fluorescence, purified enzyme; 1-phosphatidylinositol 4,5-bisphosphate phosphodiesterase gamma-1 (Homo sapiens), P19174; fluorogenic substrate; inhibition, % at 12.2 µM; 0.84% of 370,000 active; AID 720700, 2013; in the data active = inhibition above about 9.5%
UCH37 DUB inh = inhibitors of human UCH37 deubiquitinase, primary screen, biochemical, Ub-AMC cleavage, fluorescence; Ubiquitin carboxyl-terminal hydrolase isozyme L5 (Homo sapiens), Q9Y5K5; purified proteasome/UCH37; inhibition, % (concentration not given with the values); 0.33% of 330,000 active; AID 588478, 2011;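 active = mean inhibition over replicate wells above about 20%, limit read from the data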
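Reagent: Ub-AMC substrate; assay system: Proteasome-associated human UCH37 deubiquitinase; controls: no-proteasome and no-compound wells; read-out: % inhibition of Ub-AMC cleavage fluorescence; timing: 30 min preincubation with enzyme, 25 min cleavage at room temperature; signal: AMC fluorescence from Ub-AMC cleavage, excitation 355 nm, emission 460 nm; buffer or medium: Tris-HCl pH 7.4 plus ovalbumin, ATP-MgCl2, DTT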
PLCg1 ctr = PLC-gamma1 enzyme inhibitors, counter-screen for PLC-beta3 inhibitor project, biochemical, fluorescence | shares compounds with PLCg1 inh | purified PLC-gamma1, fluorogenic substrate | inhibition, % at 12.3 µM | 3.1% of 3,300 active | AID 743258, 2014; in the data active = inhibition above about 9.5%
PLCb3 confirm = PLC-beta3 inhibitor confirmation, biochemical, fluorescence, purified enzyme; 1% of 3,300 active; AID 743261, 2014; shares compounds with PLCg1 inh; inhibition, % at 12.3 µM; fluorogenic substrate fluorescence
Hits are given with their value. Hits are enriched below; roughly 1.7% of the tested compounds scored in any of these assays. Cut-off read from the data, not from the text of the source, unless noted: active = inhibition above about 11%; inactive = the rest.

Results for Cn1cccc1C=NN1CCN(c2ccccc2)CC1 ?
UCH37 DUB inh: inactive

Results for Cc1ccc(S(=O)(=O)N2CCC(C(=O)NNC(=O)c3ccncc3)CC2)cc1 ?
Rpn11 block: inactive; PLCb3 inh: 11.6; PLCg1 inh: inactive; UCH37 DUB inh: inactive; PLCg1 ctr: inactive; PLCb3 confirm: inactive

Results for Cn1cc(CNCc2cnc3ccccn23)c(-c2ccc(Oc3ccccc3)cc2)n1 ?
Rpn11 block: inactive; PLCb3 inh: inactive; PLCg1 inh: 15; UCH37 DUB inh: inactive; PLCg1 ctr: inactive; PLCb3 confirm: inactive

Results for COc1ccc(/C=C/C(=O)Oc2cccc(C=NNC(=O)COc3c(C)cccc3C)c2)cc1 ?
UCH37 DUB inh: inactive

What do the screens show for `CCn1c(SCC(=O)Nc2nc(C)c(C)s2)nnc1-c1cccnc1`?
Rpn11 block: inactive; PLCb3 inh: inactive; PLCg1 inh: 9.8; UCH37 DUB inh: inactive; PLCg1 ctr: inactive; PLCb3 confirm: inactive

What do the screens show for `C(=Nc1ncnc2sccc12)NOCc1ccccc1`?
UCH37 DUB inh: inactive

What do the screens show for `Clc1ccc(-c2csc(Nc3cccnc3)n2)cc1`?
Rpn11 block: inactive; PLCb3 inh: inactive; PLCg1 inh: 10; UCH37 DUB inh: inactive; PLCg1 ctr: inactive; PLCb3 confirm: inactive

What do the screens show for `O=C(Nc1cccc(S(=O)(=O)Nc2ccc(Cl)cc2)c1)c1ccccn1`?
Rpn11 block: inactive; PLCb3 inh: inactive; PLCg1 inh: 9.7; UCH37 DUB inh: inactive; PLCg1 ctr: inactive; PLCb3 confirm: inactive

What do the screens show for `CCOC(=O)C1CCN(C(=O)C2CCN(c3nn4c(=O)cc(C)nc4s3)CC2)CC1`?
Rpn11 block: inactive; PLCb3 inh: inactive; PLCg1 inh: inactive; UCH37 DUB inh: inactive

What do the screens show for `Cc1ccccc1NC(=S)N1CCC(C(=O)c2ccc(F)cc2)CC1`?
Rpn11 block: inactive; PLCb3 inh: inactive; PLCg1 inh: 9.9; UCH37 DUB inh: inactive; PLCg1 ctr: inactive; PLCb3 confirm: inactive

How did Cc1ccc(C=Nn2cnnc2)s1 do in these assays?
UCH37 DUB inh: inactive

How did Cc1nn(C)cc1S(=O)(=O)N1CCN(Cc2ccc(F)cc2Cl)CC1 do in these assays?
Rpn11 block: inactive; PLCb3 inh: 11.8; PLCg1 inh: inactive; UCH37 DUB inh: inactive; PLCg1 ctr: inactive; PLCb3 confirm: inactive

What do the screens show for `COc1ccc2c(c1)C1=NN(/C(C)=C/C(C)=O)C(c3ccc(F)cc3)C1CC2` (stereo not drawn)?
Rpn11 block: inactive; PLCb3 inh: inactive; PLCg1 inh: inactive; UCH37 DUB inh: inactive

Results for c1ccc(-c2nnc(-c3ccco3)o2)cc1 ?
Rpn11 block: inactive; PLCb3 inh: inactive; PLCg1 inh: inactive; UCH37 DUB inh: inactive

How did Cc1ccc(CC(=O)Nc2ccc(C(=O)N3CCCCC3)cc2)cc1 do in these assays?
Rpn11 block: inactive; PLCb3 inh: inactive; PLCg1 inh: inactive

What do the screens show for `O=C(CSc1nccn1Cc1ccco1)Nc1cccc(F)c1`?
Rpn11 block: inactive; PLCb3 inh: inactive; PLCg1 inh: 10.0; UCH37 DUB inh: inactive; PLCg1 ctr: inactive; PLCb3 confirm: inactive

Results for Cc1cccc(NC(=O)Cn2c(=O)n(CCc3c[nH]c4ccccc34)c(=O)c3cccnc32)c1 ?
PLCb3 inh: inactive; PLCg1 inh: 11.1; UCH37 DUB inh: inactive; PLCg1 ctr: inactive; PLCb3 confirm: inactive

What do the screens show for `CCOC(=O)/C(C#N)=C/c1c(OCC)n(CC)c2ccccc12`?
Rpn11 block: inactive; PLCb3 inh: inactive; PLCg1 inh: 10.4; UCH37 DUB inh: inactive; PLCg1 ctr: inactive; PLCb3 confirm: inactive

How did C/C(=C1\SC(N2CCOCC2)=NC1=O)c1ccc(C)cc1 do in these assays?
Rpn11 block: inactive; PLCb3 inh: inactive; PLCg1 inh: 10.4; UCH37 DUB inh: inactive; PLCg1 ctr: inactive; PLCb3 confirm: inactive

Results for CCOC(=O)C1CCN(C(=O)c2ccc(Br)o2)CC1 ?
Rpn11 block: inactive; PLCb3 inh: inactive; PLCg1 inh: 10.2; UCH37 DUB inh: inactive; PLCg1 ctr: inactive; PLCb3 confirm: inactive

How did O=C(O)c1ccc(NC2=C/C(=N/S(=O)(=O)c3cccs3)c3ccccc3C2=O)cc1 do in these assays?
Rpn11 block: inactive; PLCb3 inh: inactive; PLCg1 inh: inactive

Results for Cc1ccc2nc3n(c(=O)c2c1)CCCCC3 ?
Rpn11 block: inactive; PLCb3 inh: inactive; PLCg1 inh: 11.3; UCH37 DUB inh: inactive; PLCg1 ctr: inactive; PLCb3 confirm: inactive

Results for CSc1ccccc1NC(=O)Cn1ccsc1=N ?
Rpn11 block: inactive; PLCb3 inh: inactive; PLCg1 inh: inactive; UCH37 DUB inh: inactive

How did COc1ccc(C(=O)CN2C(=O)C(C)(C)Oc3ccc(C(=O)N4CCCCCC4)cc32)cc1 do in these assays?
Rpn11 block: inactive; PLCb3 inh: 23.1; PLCg1 inh: inactive; UCH37 DUB inh: inactive; PLCg1 ctr: inactive; PLCb3 confirm: inactive

How did CCCc1cc(C(=O)NN=Cc2ccc(CC)s2)c2ccccc2n1 do in these assays?
UCH37 DUB inh: inactive

What do the screens show for `CCNC1=C(Cl)C(=O)c2ccccc2C1=O`?
Rpn11 block: inactive; PLCb3 inh: inactive; PLCg1 inh: inactive; UCH37 DUB inh: inactive

What do the screens show for `Cc1ccccc1S(=O)(=O)N=C(c1ccccc1)N(C)C`?
UCH37 DUB inh: inactive

What do the screens show for `CCN(CC(=O)Nc1cc(Cl)ccc1C)C(=O)C1CC1`?
Rpn11 block: inactive; PLCb3 inh: inactive; PLCg1 inh: 14; UCH37 DUB inh: inactive; PLCg1 ctr: inactive; PLCb3 confirm: inactive

What do the screens show for `O=C(NN=Cc1ccc(OC(=O)c2ccc(Br)cc2)cc1)c1ccncc1`?
UCH37 DUB inh: inactive

How did COc1ccc(/C(O)=C2/C(=O)C(=O)N(CC3CCCO3)C2c2cccc(O)c2)cc1 (stereo not drawn) do in these assays?
Rpn11 block: inactive; PLCb3 inh: inactive; PLCg1 inh: 9.6; UCH37 DUB inh: inactive; PLCg1 ctr: inactive; PLCb3 confirm: inactive

Results for CCOc1ccc(NC(=O)CCC(=O)NN=C(C)c2cccs2)cc1 ?
UCH37 DUB inh: inactive

How did COc1cccc(-c2csc(NC(=O)Nc3ccccc3)n2)c1 do in these assays?
Rpn11 block: inactive; PLCb3 inh: inactive; PLCg1 inh: 12; UCH37 DUB inh: inactive; PLCg1 ctr: inactive; PLCb3 confirm: inactive

What do the screens show for `CCn1c(CNc2ccc(F)cc2)nnc1SCC(=O)Nc1ccccc1OC`?
Rpn11 block: inactive; PLCb3 inh: inactive; PLCg1 inh: 10.7; UCH37 DUB inh: inactive; PLCg1 ctr: inactive; PLCb3 confirm: inactive

Results for CON=Cc1ccc(N2CCCC2)c([N+](=O)[O-])c1 ?
UCH37 DUB inh: inactive

Source: PubChem BioAssay (several laboratories)
